In article PMC7614192 (Biomedicine & pharmacotherapy = Biomedecine & …, 2022):

Assays:
[1] = tested on: primary human lymphocytes; settings: primary human lymphocytes in vitro; cited from earlier work
[2] = tested on: mouse model of multiple sclerosis; settings: oral application; cited from earlier work
[3] = tested on: activated human PBMC / T lymphocytes; assay: Cell cycle progression by DNA content; format: cell-based; settings: cyclotides, 72 h, PI staining, n = 3
Procedure, shortened: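 PBMC were activated with anti-CD3/anti-CD28 (100 ng/mL each) and incubated 72 h with test compound or CsA. Cells were washed, fixed and permeabilised in 70% ice-cold ethanol, then stained with PI plus RNase. Flow cytometry gave the share of living lymphocytes in each cell-cycle phase, reported as mean of three independent experiments.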

[4] = tested on: activated human primary T cells (PBMC); assay: Cell division tracking using CFSE; format: cell-based; settings: cyclotides, anti-CD3/anti-CD28 stimulated human PBMC, 72 h, n = 3
Procedure, shortened: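 PBMC at 5 × 10^6 cells/mL in PBS were labelled with CFSE (5 mM stock diluted 1/1000) for 10 min at 37 °C, and labelling was stopped by washing in complete medium. Cells (2 × 10^5) were activated with anti-CD3/anti-CD28 (100 ng/mL each) and cultured 72 h with test compound or CsA 4.16 μM. Proliferating cells were read by flow cytometry and normalised to the stimulated control. Mean ± SD, n = 3.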

CD107a on CD8+ T cells = assay: CD8+ T cell degranulation; format: cell-based, human; settings: cyclotides; activated PBMC 24 h, PMA/ionomycin 4 h, MFI of CD107a, n = 3
Procedure, shortened: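 Anti-CD3/anti-CD28 (100 ng/mL each) activated PBMC (2 × 10^5) were treated with test compound, CsA (4.16 μM) or camptothecin (300 μM) for 24 h. They were then restimulated with PMA (50 ng/mL) and ionomycin (500 ng/mL) for 4 h. Staining used CD107a-PE with GolgiStop, read by flow cytometry. CD107a MFI is expressed relative to the stimulated control. n = 3.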

[5] = tested on: activated human PBMC / T lymphocytes; assay: Apoptosis and necrosis by annexin V and propidium iodide staining; format: cell-based; settings: cyclotides, annexin V-FITC/PI, n = 3
Procedure, shortened: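 Donor PBMC (2 × 10^5) in RPMI 1640 with 10% heat-inactivated FBS and 2 mM L-glutamine at 37 °C, 5% CO2. Activated with anti-CD3 (HIT3) and anti-CD28 (28.6), 100 ng/mL each, then exposed to test compound. Annexin V-FITC/PI double staining by flow cytometry, normalised to the stimulated control. Camptothecin was the apoptosis control and Triton X-100 (0.5%) the necrosis control. Mean ± SD, n = 3, ANOVA/Dunnett.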

CD25 on T lymphocytes = assay: CD25 activation marker detection; format: cell-based, human; settings: cyclotides; activated PBMC, 24 h, n = 3
Procedure, shortened: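 PBMC (2 × 10^5) were stimulated with anti-CD3/anti-CD28 mAbs (100 ng/mL each) and exposed to test compound for 24 h. Controls were CsA 4.16 μM and camptothecin 300 μM. Stained with anti-CD25-PE plus anti-CD4-APC and read by flow cytometry. Result is the percentage of CD4+ and CD4− T cells expressing CD25, relative to the untreated stimulated control. n = 3, ANOVA/Dunnett.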

Substance	effect on T cell proliferation [1]	clinical scores [2]	concentration with significant reduction in the number of cells in the G2-phase [3]	concentration with significant reduction in T cell proliferation [4]	concentration with significant rise in degranulation levels (CD107a) (CD107a on CD8+ T cells)	concentration with significant increase in the number of apoptotic cells [5]	concentration with significant reduction of CD25 expression (CD25 on T lymphocytes)	concentration with significant reduction in CD107a levels (CD107a on CD8+ T cells)	concentration with significant induction of necrosis [5]
T20K (GLPVCGETCVGGTCNTPGCKCSWPVCTRN; not fully specified; Kalata-B1 cyclic backbone; UniProt P56254 89-117, looked up, variant T20K)	inhibition of T cell proliferation	significant delay and reductions in clinical scores	–	–	–	–	–	–	–
c-CGESCVFIPCFSSVIGCSCKNKVCYRNGVIP (bicyclic or more) [caripe 12]	–	–	30 µM	30 µM	3 µM	30 µM	–	–	–
c-CGESCVFIPCFSTVIGCSCKNKVCYRNGVIP (bicyclic or more) [caripe 10]	–	–	10 µM	10 µM	–	10 µM	10 µM	10 µM	–
c-CGESCVFIPCFTSVFGCSCKDKVCYRNGIP (bicyclic or more) [caripe 13]	–	–	–	30 µM	–	–	–	–	30 µM
c-CGESCVFIPCISTVIGCSCKKKVCYRNGVIP (bicyclic or more) [caripe 11]	–	–	30 µM	30 µM	3 µM	10 µM	–	–	–
c-CGESCVFIPCITAAIGCSCKKKVCYRNGVIP (bicyclic or more) [caripe 8]	–	–	30 µM	10 µM	3 µM	–	10 µM	10 µM	10 µM
cyclo-CGESCVFIPCTVTALLGCSCKNKVCYRNGIP (bicyclic or more) [caripe 7]	–	–	10 µM	10 µM	–	–	10 µM	10 µM	3 µM
